Measurements reported in ChEMBL document CHEMBL5661972, “In vitro biological activity of a novel small-molecule inhibitor of polo-like kinase 1” (Mol Cancer Ther, 2007).

Legend:
NCI-H460 [1] = assay: Induction of cell cycle arrest in human NCI-H460 cells assessed as accumulation of cells at S phase at 1 micromol/L incubated for 24 hrs by propidium iodide staining based flow cytometry analysis (reference value: 23.2 %); assay type: functional; details: dose 1 µmol/L, at 1 µM
NCI-H460 [2] = assay: Induction of cell cycle arrest in human NCI-H460 cells assessed as accumulation of cells at G2-M phase at 3 micromol/L incubated for 72 hrs by propidium iodide staining based flow cytometry analysis (reference value: 18.2 %); assay type: functional; details: dose 3 µmol/L
NHDF [3] = assay: Induction of cell cycle arrest in human HDF cells assessed as accumulation of cells at >4N phase at 1 micromol/L incubated for 24 hrs by propidium iodide staining based flow cytometry analysis (reference value: 2.4 %); assay type: toxicity; details: 1 µM, dose 1 µmol/L
Method in brief: (§1)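 Cells seeded in six-well plates at densities that keep them in log growth (HDF 120,000, 60,000 or 30,000; H460 100,000, 50,000 or 25,000 per well for 24, 48 or 72 h). Treated with 1 or 3 μmol/L. Floating and adherent cells collected, ethanol-fixed, permeabilized with Triton X-100 and stained with propidium iodide. DNA content read by flow cytometry as % singlet cells.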

NHDF [4] = assay: Induction of cell cycle arrest in human HDF cells assessed as accumulation of cells at G2-M phase at 3 micromol/L incubated for 72 hrs by propidium iodide staining based flow cytometry analysis (reference value: 8.2 %); assay type: toxicity; details: 3 µM, dose 3 µmol/L; method in brief: as §1
[5] = Selectivity ratio of IC50 for cytotoxicity against human HDF cells to IC50 for anti-proliferative activity against human HeLa cells; assay type: toxicity, cell-based; details: HDF cells versus HeLa cells, read-out: Ratio IC50
NHDF [6] = assay: Induction of cell cycle arrest in human HDF cells assessed as accumulation of cells at G2-M phase at 3 micromol/L incubated for 48 hrs by propidium iodide staining based flow cytometry analysis (reference value: 14.3 %); assay type: toxicity; details: 3 µM, dose 3 µmol/L; method in brief: as §1
[7] = Selectivity ratio of IC50 for cytotoxicity against human HDF cells to IC50 for antiproliferative activity against human BT-474 cells; assay type: toxicity, cell-based; details: HDF cells versus BT-474 cells, read-out: Ratio IC50
NCI-H460 [8] = assay: Induction of cell cycle arrest in human NCI-H460 cells assessed as accumulation of cells at Sub-2N phase at 3 micromol/L incubated for 48 hrs by propidium iodide staining based flow cytometry analysis (reference value: 2.5 %); assay type: functional; details: dose 3 µmol/L, at 3 µM
[9] = Selectivity ratio of IC50 for cytotoxicity against human HDF cells to IC50 for antiproliferative activity against human NCI-N87 cells; assay type: toxicity, cell-based; details: HDF cells versus NCI-N87 cells, read-out: Ratio IC50
NHDF [10] = assay: Induction of cell cycle arrest in human HDF cells assessed as accumulation of cells at G2-M phase at 1 micromol/L incubated for 24 hrs by propidium iodide staining based flow cytometry analysis (reference value: 22.6 %); assay type: toxicity; details: 1 µM, dose 1 µmol/L; method in brief: as §1
NCI-H460 [11] = assay: Induction of cell cycle arrest in human NCI-H460 cells assessed as accumulation of cells at Sub-2N phase at 1 micromol/L incubated for 48 hrs by propidium iodide staining based flow cytometry analysis (reference value: 2.5 %); assay type: functional; details: dose 1 µmol/L, at 1 µM
NCI-H460 [12] = assay: Induction of cell cycle arrest in human NCI-H460 cells assessed as accumulation of cells at G2-M phase at 3 micromol/L incubated for 24 hrs by propidium iodide staining based flow cytometry analysis (reference value: 19.8 %); assay type: functional; details: dose 3 µmol/L, at 3 µM
NCI-H460 [13] = assay: Induction of cell cycle arrest in human NCI-H460 cells assessed as accumulation of cells at G1 phase at 3 micromol/L incubated for 72 hrs by propidium iodide staining based flow cytometry analysis (reference value: 58.2 %); assay type: functional; details: dose 3 µmol/L, at 3 µM
[14] = Inhibition of p53-PLK1 in human HeLa cells assessed as inhibition of p53 phosphorylation at Ser15 residue by ELISA analysis; assay type: cell-based
Method in brief: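 HeLa Tet-On cells carrying tet-inducible p53-PLK1 kinase-domain fusion (T210D), induced overnight with 125 ng/mL doxycycline; ten 3-fold dilutions (30–0.00152 μmol/L final, 0.3% DMSO, 5% serum) for 1 h. Lysates captured on anti-p53-coated plates overnight at 4°C; phospho-Ser15 and total p53 detected with HRP secondary/TMB, A450. IC50 from curve fit.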

NHDF [15] = assay: Induction of cell cycle arrest in human HDF cells assessed as accumulation of cells at S phase at 3 micromol/L incubated for 48 hrs by propidium iodide staining based flow cytometry analysis (reference value: 4.7 %); assay type: toxicity; details: 3 µM, dose 3 µmol/L; method in brief: as §1
HeLa = assay: Inhibition of p53-PLK1 in human HeLa cells assessed as inhibition of p53 phosphorylation at Ser15 residue by Western blotting analysis; assay type: cell-based; details: dose 0.0015-30 µM
Method in brief: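 HeLa cells with tet-inducible p53-PLK1 fusion induced overnight with 125 ng/mL doxycycline, then treated 6 h with 3-fold dilutions (30–0.00152 μmol/L). Lysates resolved on 4–12% Bis-Tris gels, transferred to nitrocellulose, probed for phospho-Ser15 p53 or total p53.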

NCI-H460 [16] = assay: Induction of cell cycle arrest in human NCI-H460 cells assessed as accumulation of cells at S phase at 1 micromol/L incubated for 72 hrs by propidium iodide staining based flow cytometry analysis (reference value: 17.8 %); assay type: functional; details: dose 1 µmol/L, at 1 µM
NHDF [17] = assay: Induction of cell cycle arrest in human HDF cells assessed as accumulation of cells at G1 phase at 1 micromol/L incubated for 72 hrs by propidium iodide staining based flow cytometry analysis (reference value: 85.6 %); assay type: toxicity; details: 1 µM, dose 1 µmol/L; method in brief: as §1

IC50 [14]: 140 nM
SMILES: COc1cc2ncn(-c3cc(OCc4ccccc4C(F)(F)F)c(C(N)=O)s3)c2cc1OC [GW843682X]
Activity (NCI-H460 [1]): 18.2%
Activity (NCI-H460 [2]): 4.7%
Activity (NHDF [3]): 3.5%
Activity (NHDF [4]): 52.7%
selectivity ratio [5]: > 10
Activity (NHDF [6]): 61.2%
selectivity ratio [7]: > 10
Activity (NCI-H460 [8]): 20.3%
selectivity ratio [9]: > 10
Activity (NHDF [10]): 27.6%
Activity (NCI-H460 [11]): 14.4%
Activity (NCI-H460 [12]): 37.7%
Activity (NCI-H460 [13]): 3.7%
Activity (NHDF [15]): 5.9%
inhibition (HeLa): Dose-Dependent Effect
Activity (NCI-H460 [16]): 2.8%
Activity (NHDF [17]): 66.2%
